Test results from publication PMC7302971 (Bioorganic chemistry, 2020).
Where two headings read alike, the source gives them in different places.

Legend:
HDAC8 [1] = target: T1, HDAC8 (Homo sapiens, UniProt Q9BY41); assay: HDAC enzyme activity assay; assay type: biochemical; conditions: for remaining activity at 50 µM: read-out: Residual HDAC8 activity at 50 μM
T1 sequence (Q9BY41 1-377): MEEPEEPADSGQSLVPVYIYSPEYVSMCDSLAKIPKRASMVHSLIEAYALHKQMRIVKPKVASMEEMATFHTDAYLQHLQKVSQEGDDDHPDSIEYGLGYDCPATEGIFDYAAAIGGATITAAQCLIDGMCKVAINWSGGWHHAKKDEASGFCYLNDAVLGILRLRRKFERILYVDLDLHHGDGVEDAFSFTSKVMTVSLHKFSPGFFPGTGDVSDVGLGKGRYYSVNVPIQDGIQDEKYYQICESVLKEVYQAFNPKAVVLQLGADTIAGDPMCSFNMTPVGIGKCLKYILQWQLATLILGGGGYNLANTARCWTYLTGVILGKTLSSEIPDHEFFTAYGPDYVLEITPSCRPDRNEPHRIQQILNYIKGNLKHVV
Summary of the method: (§1)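 HDAC4 and HDAC8 were in-house recombinant enzymes. Each was preincubated with inhibitor, either a single 50 μM screen or serial dilutions, for 60 min at 30 °C in Tris-HCl pH 8.0/KCl/Pluronic buffer. Substrate was 20 μM Boc-Lys(trifluoroacetyl)-AMC for 60 min at 30 °C, stopped with 1.7 μM SATFMK, and developed with trypsin. AMC fluorescence was read at 350/450 nm and reported as residual activity or as IC50 from a four-parameter logistic fit.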

HDAC4 = HDAC4 (Homo sapiens, UniProt P56524); assay: HDAC enzyme activity assay; assay type: biochemical; conditions: for remaining activity at 50 µM: read-out: Residual HDAC4 activity at 50 μM
Summary of the method: as §1

CEM leukemia cells = assay: Differential Nuclear Staining; assay type: cell-based, human; conditions: 48 h; for CC50: Homo sapiens; for cell death at 100 μM: CEM, DNS assay
Summary of the method: (§2)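 Cells were seeded at 10,000/well and exposed to test compound for 48 h at 1% (v/v) final DMSO. The first screen used a single concentration with controls in quadruplicate. Dose-response used 0.5–100 μM in triplicate. Controls: DMSO vehicle, hydrogen peroxide (positive), untreated (negative). Hoechst 33342 plus PI were added 2 h before automated imaging, and colocalised signal was scored as dead. […] Two-tailed t-test versus DMSO.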

KCL-22 leukemia cells = assay: Differential Nuclear Staining; assay type: cell-based, human; conditions: for cell death at 100 μM: KCL22, DNS assay, 48 h
Summary of the method: as §2

K-562 leukemia cells = assay: Differential Nuclear Staining; assay type: cell-based, human; conditions: for cell death at 100 μM: K562, DNS assay, 48 h; for CC50: Homo sapiens, K562, 48 h
Summary of the method: as §2

HDAC8 [2] = target: T1, HDAC8; assay: Thermal shift assay; assay type: binding

Sequence of HDAC4 (P56524 648-1057 limits assumed): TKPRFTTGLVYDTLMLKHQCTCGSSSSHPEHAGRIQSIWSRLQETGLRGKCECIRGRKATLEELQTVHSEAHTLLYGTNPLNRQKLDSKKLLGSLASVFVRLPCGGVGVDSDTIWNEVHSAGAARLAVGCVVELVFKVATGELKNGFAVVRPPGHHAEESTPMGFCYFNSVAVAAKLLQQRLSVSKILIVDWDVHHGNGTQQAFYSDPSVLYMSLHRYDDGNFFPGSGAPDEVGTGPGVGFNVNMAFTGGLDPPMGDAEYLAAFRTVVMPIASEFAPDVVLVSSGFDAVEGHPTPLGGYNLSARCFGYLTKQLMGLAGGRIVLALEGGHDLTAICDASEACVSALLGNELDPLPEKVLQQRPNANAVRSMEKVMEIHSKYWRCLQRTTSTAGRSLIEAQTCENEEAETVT

| IC50 (HDAC8 [1]) | remaining activity at 50 µM (HDAC8 [1]) | IC50 (HDAC4) | remaining activity at 50 µM (HDAC4) | Molecule | further results |
| --- | --- | --- | --- | --- | --- |
| – | – | – | – | 2-(2,4-dioxo-5-(pyridin-2-ylmethylene)thiazolidin-3-yl)-N-(4-methylisoxazol-3-yl)acetamide [Compound P18] | Residual HDAC8 activity at 50 μM (HDAC8 [1]; 50 μM): 99%; IC50 (HDAC8 [1]; read-out: HDAC8 IC50, triplicates, N=3): > 50 µM; Residual HDAC4 activity at 50 μM (HDAC4; 50 μM): 100%; IC50 (HDAC4; read-out: HDAC4 IC50, triplicates, N=3): > 50 µM |
| > 50 µM | 91% | > 50 µM | 100% | O=C(CN1C(=O)SC(=Cc2ccccn2)C1=O)Nc1ccccc1Oc1ccccc1 [Compound P13, 2-(2,4-dioxo-5-(pyridin-2-ylmethylene)thiazolidin-3-yl)-N-(2-phenoxyphenyl)acetamide] | – |
| > 50 µM | 82% | > 50 µM | 100% | O=C(CN1C(=O)SC(=Cc2ccccn2)C1=O)Nc1ccc(Cl)c(Cl)c1 [Compound P8, N-(3,4-dichlorophenyl)-2-(2,4-dioxo-5-(pyridin-2-ylmethylene)thiazolidin-3-yl)acetamide] | CC50 (CEM leukemia cells): 36.9 ± 1.11 µM; cell death at 100 μM (KCL-22 leukemia cells): 29.22% cell death at 100 μM; cell death at 100 μM (K-562 leukemia cells): 40.28% cell death at 100 μM |
| > 50 µM | 61% | > 50 µM | 100% | O=C(CN1C(=O)SC(=Cc2ccccn2)C1=O)Nc1ccc(Cl)cc1C(F)(F)F [Compound P7, N-(4-chloro-2-(trifluoromethyl)phenyl)-2-(2,4-dioxo-5-(pyridin-2-ylmethylene)thiazolidin-3-yl)acetamide] | – |
| > 50 µM | – | > 50 µM | 100% | O=C(CN1C(=O)SC(=Cc2ccccn2)C1=O)Nc1ccc(F)cc1 [Compound P11, 2-(2,4-dioxo-5-(pyridin-2-ylmethylene)thiazolidin-3-yl)-N-(4-fluorophenyl)acetamide] | – |
| > 50 µM | 67% | > 50 µM | 100% | COc1ccc(NC(=O)CN2C(=O)SC(=Cc3ccccn3)C2=O)cc1 [Compound P14, 2-(2,4-dioxo-5-(pyridin-2-ylmethylene)thiazolidin-3-yl)-N-(4-methoxyphenyl)acetamide] | – |
| > 50 µM | 92% | > 50 µM | 100% | O=C(CN1C(=O)SC(=Cc2ccccn2)C1=O)Nc1nccs1 [Compound P20, 2-(2,4-dioxo-5-(pyridin-2-ylmethylene)thiazolidin-3-yl)-N-(thiazol-2-yl)acetamide] | – |
| > 50 µM | 94% | > 50 µM | 100% | O=C(CN1C(=O)SC(=Cc2ccccn2)C1=O)Nc1c(F)cc(Br)cc1F [Compound P15, N-(4-bromo-2,6-difluorophenyl)-2-(2,4-dioxo-5-(pyridin-2-ylmethylene)thiazolidin-3-yl)acetamide] | – |
| > 50 µM | 54% | > 50 µM | 100% | Cc1cnc(NC(=O)CN2C(=O)SC(=Cc3ccccn3)C2=O)s1 [Compound P21, 2-(2,4-dioxo-5-(pyridin-2-ylmethylene)thiazolidin-3-yl)-N-(5-methylthiazol-2-yl)acetamide] | – |
| > 50 µM | 80% | 50 µM | 59% | O=C(CN1C(=O)SC(=Cc2ccccn2)C1=O)Nc1ccc(F)cc1F [Compound P5, N-(2,4-difluorophenyl)-2-(2,4-dioxo-5-(pyridin-2-ylmethylene)thiazolidin-3-yl)acetamide] | Thermal shift (ΔT), stabilizing effect on HDAC8 (HDAC8 [2]): did not confer significant stability to the protein |
| > 50 µM | 89% | > 50 µM | 86% | O=C(CN1C(=O)SC(=Cc2ccccn2)C1=O)Nc1ccc(Br)c(Br)c1 [Compound P25, N-(3,4-dibromophenyl)-2-(2,4-dioxo-5-(pyridin-2-ylmethylene)thiazolidin-3-yl)acetamide] | CC50 (CEM leukemia cells): 39 ± 1.69 µM; CC50 (KCL-22 leukemia cells; Homo sapiens, KCL-22, 48 h): 82.2 ± 0.32 µM; CC50 (K-562 leukemia cells): 65.6 ± 1.13 µM |
| > 50 µM | 89% | > 50 µM | 100% | O=C(CN1C(=O)SC(=Cc2ccccn2)C1=O)Nc1ccccc1 [Compound P1, 2-(2,4-dioxo-5-(pyridin-2-ylmethylene)thiazolidin-3-yl)-N-phenylacetamide] | – |
| – | 38% | – | 100% | O=C(CN1C(=O)SC(=Cc2ccccn2)C1=O)Nc1cc(C(F)(F)F)ccc1Cl [Compound P9, N-(2-chloro-5-(trifluoromethyl)phenyl)-2-(2,4-dioxo-5-(pyridin-2-ylmethylene)thiazolidin-3-yl)acetamide] | cell death at 100 μM (CEM leukemia cells): 4.80% cell death at 100 μM; Thermal shift (ΔT), stabilizing effect on HDAC8 (HDAC8 [2]): did not confer significant stability to the protein; cell death at 100 μM (KCL-22 leukemia cells): 6.54% cell death at 100 μM; CC50 (K-562 leukemia cells): 102 ± 2.45 µM |
| > 50 µM | 92% | > 50 µM | 100% | O=C(CN1C(=O)SC(=Cc2ccccn2)C1=O)Nc1ccccc1F [Compound P2, 2-(2,4-dioxo-5-(pyridin-2-ylmethylene)thiazolidin-3-yl)-N-(2-fluorophenyl)acetamide] | – |
| 47 ± 1.1 µM | 75% | – | 100% | Cc1ccc(NC(=O)CN2C(=O)SC(=Cc3ccccn3)C2=O)cc1 [Compound P12, 2-(2,4-dioxo-5-(pyridin-2-ylmethylene)thiazolidin-3-yl)-N-(p-tolyl)acetamide] | cell death at 100 μM (CEM leukemia cells): 38.67% cell death at 100 μM; Thermal shift (ΔT), stabilizing effect on HDAC8 (HDAC8 [2]): did not confer significant stability to the protein; cell death at 100 μM (KCL-22 leukemia cells): 24.81% cell death at 100 μM; cell death at 100 μM (K-562 leukemia cells): 39.42% cell death at 100 μM |
| > 50 µM | 85% | > 50 µM | 100% | O=C(CN1C(=O)SC(=Cc2ccccn2)C1=O)Nc1ccc(Br)cc1F [Compound P4, N-(4-bromo-2-fluorophenyl)-2-(2,4-dioxo-5-(pyridin-2-ylmethylene)thiazolidin-3-yl)acetamide] | – |
| > 50 µM | 88% | > 50 µM | 100% | Cc1ccc(NC(=O)CN2C(=O)SC(=Cc3ccccn3)C2=O)cc1Cl [Compound P17, N-(3-chloro-4-methylphenyl)-2-(2,4-dioxo-5-(pyridin-2-ylmethylene)thiazolidin-3-yl)acetamide] | – |
| > 50 µM | 68% | > 50 µM | 100% | COc1cccc(NC(=O)CN2C(=O)SC(=Cc3ccccn3)C2=O)c1 [Compound P24, 2-(2,4-dioxo-5-(pyridin-2-ylmethylene)thiazolidin-3-yl)-N-(3-methoxyphenyl)acetamide] | – |
| > 50 µM | 53% | > 50 µM | 100% | O=C(CN1C(=O)SC(=Cc2ccccn2)C1=O)Nc1cccc(F)c1 [Compound P3, 2-(2,4-dioxo-5-(pyridin-2-ylmethylene)thiazolidin-3-yl)-N-(3-fluorophenyl)acetamide] | – |
| > 50 µM | 82% | > 50 µM | 100% | O=C(CN1C(=O)SC(=Cc2ccccn2)C1=O)Nc1cccc(C(F)(F)F)c1 [Compound P6, 2-(2,4-dioxo-5-(pyridin-2-ylmethylene)thiazolidin-3-yl)-N-(3-(trifluoromethyl)phenyl)acetamide] | – |
| > 50 µM | – | > 50 µM | 100% | O=C(CN1C(=O)SC(=Cc2ccccn2)C1=O)Nc1ccc([N+](=O)[O-])cc1 [Compound P16, 2-(2,4-dioxo-5-(pyridin-2-ylmethylene)thiazolidin-3-yl)-N-(4-nitrophenyl)acetamide] | – |
| > 50 µM | 64% | > 50 µM | 100% | O=C(CN1C(=O)SC(=Cc2ccccn2)C1=O)Nc1ccc(Br)cc1 [Compound P22, N-(4-bromophenyl)-2-(2,4-dioxo-5-(pyridin-2-ylmethylene)thiazolidin-3-yl)acetamide] | – |
| > 50 µM | 54% | > 50 µM | 85% | O=C(CN1C(=O)SC(=Cc2ccccn2)C1=O)Nc1ccccn1 [Compound P23, 2-(2,4-dioxo-5-(pyridin-2-ylmethylene)thiazolidin-3-yl)-N-(pyridin-2-yl)acetamide] | – |
